TNF necrop inh: inhibitors of TNF-alpha induced necroptosis in Jurkat FADD-/- cells; Jurkat FADD-/- TNF necroptosis rescue, ATP luminescence, 24 h; 0 = TNF only, 100 = no-TNF cells; activation (protection from cell death), % at 10 µM; 220,000 tested, 0.068% active;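 active = activation, meaning protection from cell death, of at least 50% relative to plate controls; inactive = activation below 50%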;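 note: necroptosis triggered by 40 ng/mL TNF-alpha added together with compound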
zVAD death inh: blocks zVAD induced death of L929 cells; L929 zVAD necroptosis rescue, ATP luminescence, 24 h; with zVAD 60 µM; viability rescue, % at 10 µM; 220,000 tested, 0.38% active;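 active = activation, scaled between plate controls, above about 75%, limit read from the data; inactive = activation under that limit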;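 note: 0% = zVAD with DMSO and 100% = DMSO alone without zVAD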
Dynein transport: blocks dynein driven cargo transport along microtubules; 3617.4 mouse cells, GR-EGFP nuclear translocation imaging; test concentration mostly 20 µM; stimulated with dexamethasone, 1 µM; hits give low values; z-score, hits read low; 220,000 tested, 0.47% active; AID 1381;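 active = plate z-score of nuclear minus cytoplasmic receptor signal below a set negative limit, without overly bright fluorescence or cell loss, cut at about -3.5 in these data, passing the limit was not always enough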;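 note: z-score of nuclear minus cytoplasmic ring GR-EGFP intensity difference per well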
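medium = tetracycline-free induction medium containing charcoal-stripped FBS | also added = 1.0 µM final dexamethasone stimulus | schedule = 48 h induction, 1 h compound, 30 min dex at 37 °C | technique = fixed, Hoechst-stained cells imaged at 10x for EGFP | measure = GR-EGFP nuclear translocation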
HSV replic up: HSV replication enhancement; HSV replication augmentation in cells, fold increase; maximum fold increase; 220,000 tested, 0.005% active; AID 1956; in the data active = maximum fold increase above about 1.5; inconclusive = no clear call, values can overlap the other calls; tested in PC3 cells
Autophagy mod: alters autophagy in cells. MEF GFP-LC3 puncta imaging; test concentration mostly 10 µM. calls only at 10 µM (by protocol). 190,000 tested, 0.98% active;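 active = percentage of spot-positive cells more than 3 SD above its plate mean, without a fluorescence outlier flag or 80% toxicity; inconclusive = no clear call, values can overlap the other calls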;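 note: spot-positive cell cutoff set from DMSO-treated cells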
Furin inhibitor: inhibitors of human furin; purified furin, fluorogenic substrate cleavage; inhibition, % at 20 µM or 30 µM; 220,000 tested, 0.061% active; AID 463115; in the data active = inhibition above about 25%
Target sequence (P09958 108-714 limits assumed): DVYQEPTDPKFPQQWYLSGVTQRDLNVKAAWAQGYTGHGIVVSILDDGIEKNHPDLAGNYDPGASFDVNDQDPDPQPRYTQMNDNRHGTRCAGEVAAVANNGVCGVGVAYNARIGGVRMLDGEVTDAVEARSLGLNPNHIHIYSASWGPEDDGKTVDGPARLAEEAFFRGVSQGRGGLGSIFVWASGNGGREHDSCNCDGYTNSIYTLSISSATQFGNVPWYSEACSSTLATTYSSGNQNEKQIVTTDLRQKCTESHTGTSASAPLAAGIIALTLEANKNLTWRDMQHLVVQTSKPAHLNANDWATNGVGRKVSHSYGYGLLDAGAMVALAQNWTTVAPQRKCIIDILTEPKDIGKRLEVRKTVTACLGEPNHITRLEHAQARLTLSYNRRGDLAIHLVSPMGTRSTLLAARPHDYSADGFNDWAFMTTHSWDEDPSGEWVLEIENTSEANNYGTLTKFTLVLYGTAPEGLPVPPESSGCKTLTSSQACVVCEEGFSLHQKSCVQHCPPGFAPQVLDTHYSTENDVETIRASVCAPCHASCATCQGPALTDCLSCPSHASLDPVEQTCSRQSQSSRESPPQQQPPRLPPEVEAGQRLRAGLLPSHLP
Dynein inh conf: dynein cargo transport inhibition, confirmation. 1,000 tested, 69% active. calls only at 20 µM. AID 463116. 3617.4 GR-EGFP nuclear translocation imaging, dexamethasone-induced. shares compounds with Dynein transport;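 active = inhibition of receptor movement into the nucleus at or above a set limit in both runs, with normal cell brightness and cell count; inconclusive = limit reached in only one run, brightness and count normal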;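 note: dexamethasone at 1 µM final in well for 30 min; nuclear minus cytoplasmic GR-EGFP mean intensity difference in channel 2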
Numbers without * were called inactive; i = inactive; ? = inconclusive; . = no result given; + = active, no number. Rows were chosen to be rich in hits. Some 1.8% of all compounds tested hit in one or more screens of this group.

SMILES	TNF necrop inh	zVAD death inh	Dynein transport	HSV replic up	Autophagy mod	Furin inhibitor	Dynein inh conf
Cc1ccc(-c2csc(NC(=O)c3ccc(-c4ccccc4)cc3)n2)o1	-4.5	0.3	-1.33	i	i	-21.1	.
COC(=O)C(=C/C(C)=C/c1cccnc1)C(=O)OC	-7.8	0.8	-5.94*	i	i	-24.6	+
Cc1ccc(-c2csc(NC(=O)Cc3ccc(F)cc3)n2)o1	7.0	4.8	-3.91*	i	i	-25.8	i
CCOC(=O)c1c(-c2ccc(C)o2)csc1NC(=O)CN1CCCCC1	-0.3	45.4	-4.61*	i	i	-15.3	i
CCc1nnc(NC(=O)C2CCCN2C(=O)Nc2ccccc2)s1 (stereo not given)	-0.7	-0.4	0.653	i	i	-20.8	.
O=[N+]([O-])c1c(NCCCO)cc(Sc2ccc(Cl)cc2)c2nonc12	-7.9	0.3	-4.68*	i	i	-24.1	+
COc1cc(/C=C/[N+](=O)[O-])ccc1OCc1cccc(C(=O)O)c1	-4.2	-0.9	-3.65*	i	i	-9.3	+
O=C(O)C[C@H]1c2cc(C(F)(F)F)ccc2S(=O)(=O)N1C1CCN(Cc2ccccc2)CC1	.	.	.	i	.	.	.
COC(=O)c1ccc(NC(=O)CN2CCN(c3cccc(Cl)c3)CC2)cc1	-2.2	-0.3	1.34	i	i	-17.5	.
Cc1cccc(N(Cc2ccccc2)C(=O)CCl)c1	-6.7	-3.0	-5.68*	i	?	-10.4	+
CN(C)CCCn1c(SCC(=O)N2c3ccccc3Sc3ccccc32)nc2ccccc2c1=O	-15.0	-1.0	-4.19*	i	i	-8.9	i
NS(=O)(=O)c1ccc(CCNC(=S)NC2CCCC2)cc1	0.2	18.7	-0.295	i	i	-27.0	.
Cc1cc(NC(=O)CCCS(=O)(=O)c2nc(-c3cccs3)cc(C(F)(F)F)n2)no1	-15.1	58.5	-4.83*	i	i	-6.1	?
COc1ccc(C2CC(c3ccccc3)=NN2C(=O)CN2N=NC3C(=O)N(c4cccc(F)c4)C(=O)C32)cc1 (stereo not given)	0.1	0.1	-0.268	.	i	-11.3	.
COc1ccc(-c2cc(C(F)(F)F)nc(S(=O)(=O)CCCC(=O)Nc3cccnc3Cl)n2)cc1OC	-14.0	20.4	-5.08*	i	i	-19.2	+
CCN(CC)c1ccc(/C=C2\CCC(/C=C(\C#N)C(=O)Nc3ccccc3F)=C2N2CCOCC2)cc1	-21.1	-1.5	-0.65	i	i	-13.4	.
O=S(=O)(CCSc1ccccn1)c1nc2ccccc2s1	-16.5	-0.3	-4.02*	i	+	-17.8	+
Cc1ccc(C(=O)NC(=C(Cl)Cl)S(=O)(=O)c2ccccc2)cc1	-4.5	-0.2	-3.17	i	i	-7.1	.
CCOc1ccc(-c2nn(-c3ccccc3)cc2/C=C2\SC(=S)N(Cc3ccco3)C2=O)cc1	0.6	1.5	-0.051	i	i	-1.4	.
C/C(CC(=O)Nc1ccccn1)=N\NC(=O)c1cnccn1	0.2	0.5	2.03	i	.	1.0	.
Cc1c(C(=O)O)c(C(=O)O)c2n1CCS2	-0.1	-0.4	0.921	i	.	-25.6	.
Cc1cc(-c2onc(C)c2C(=O)N/N=C/c2ccccc2)no1	0.1	0.2	-0.271	i	.	-11.4	.
Cc1cc(CNC(=O)c2cccnc2Cl)c2ccccc2n1	0.6	3.9	-0.32	i	i	-22.6	.
CNC(=O)c1nnsc1S(=O)c1ccc(Cl)cc1 (stereo not given)	-16.9	28.1	-4.99*	i	i	-26.6	+
CC(C)C(=O)N1CCN(c2ccc(NC(=O)c3ccc([N+](=O)[O-])o3)cc2Cl)CC1	-9.7	46.4	-4.23*	i	i	-9.3	+
SMILES	TNF necrop inh	zVAD death inh	Dynein transport	HSV replic up	Autophagy mod	Furin inhibitor	Dynein inh conf
CCC(C)(C)c1ccc(OCCCC[n+]2cccc(C)c2C)c(C(C)(C)CC)c1	-28.9	7.1	-5.23*	i	.	-16.8	i
COC(=O)CCS(=O)(=O)c1nc(-c2ccccc2)cc(C(F)(F)F)n1	-21.6	-0.4	-2.43	i	i	-11.4	.
Cc1cc(C)c(S(=O)(=O)Nc2cccc(S(=O)(=O)NC3=NCCC3)c2)c(C)c1	0.1	12.4	0.201	i	i	-25.5	.
CCOC(=O)c1c(-c2ccc(C)o2)csc1NC(=O)CSc1nncs1	-6.9	0.0	-3.98*	i	i	-1.8	i
N=c1n(CCN2CCCCC2)c2ccccc2n1CC(=O)c1ccc(Cl)c(Cl)c1	-28.0	0.8	-3.65*	i	.	-10.1	i
C/C(=N\NC(N)=O)c1ccccc1Cl	1.6	0.5	1.96	i	.	-15.5	.
CCCC(=O)OCCNc1cc(SCCC(=O)OC)c2nonc2c1[N+](=O)[O-]	-0.4	-0.4	-4.51*	i	i	1.0	+
COc1ccc(NC(=O)C(CC(=O)O)C(C)c2ccccc2)cc1 (stereo not given)	-0.4	2.1	-0.969	i	i	-14.1	.
O=C(CN(c1cccc(C(F)(F)F)c1)S(=O)(=O)c1ccc(Cl)c([N+](=O)[O-])c1)NCc1ccccc1	-0.6	0.3	-5.54*	i	i	-3.6	+
O=C(CC1Sc2ncnn2C1=O)Nc1ccc(Br)cc1 (stereo not given)	-1.7	-0.8	-3.59*	i	i	-15.1	i
CCCNC(=O)c1nnsc1S(=O)(=O)c1ccc(Cl)cc1	-17.7	25.8	-4.2*	i	i	-21.1	+
O=S(=O)(Nc1ncccn1)c1ccc(NC(=S)NCCc2ccccc2)cc1	-0.2	1.5	0.448	i	i	-12.3	.
CC1OC2(C)OC(=N)C1(C#N)C(C#N)(C#N)C2c1ccccc1 (stereo not given)	0.1	0.6	-2.66	?	i	-6.5	.
COc1ccc(-n2cnnc2SCC(=O)Nc2cc(C)on2)cc1	1.0	1.7	0.424	i	i	-7.5	.
Cc1ccccc1CS(=O)(=O)c1nnc([C@H](CC(C)C)NC(=O)OC(C)(C)C)o1	-18.1	2.6	-3.73*	i	i	-5.2	+
C=CS(=O)(=O)c1ccc(Oc2ccc(S(=O)(=O)C=C)cc2)cc1	32.2	.	-4.02*	i	i	-19.0	+
CCN(NC(=O)C(O)(c1ccccc1)c1ccccc1)C(=O)c1ccccc1	0.7	-0.4	0.154	i	i	-11.0	.
Cc1ccc2nc(=O)c(NNc3ccccc3)cnc2c1	0.4	.	0.262	i	i	3.9	.
Cc1onc(-c2c(Cl)cccc2Cl)c1-c1nc2cc(Cl)ccc2c(=O)o1	3.6	1.9	-4.13*	i	.	-12.8	+
CC(C)C[C@H](N)c1nnc(S(=O)(=O)Cc2cccc(F)c2)o1	-12.9	-0.6	-4.95*	i	i	-17.8	+
CCCCCNCc1cccc(Br)c1	-0.1	0.3	-0.577	i	i	-21.8	.

Compound activity: PubChem, several laboratories
